From PubChem BioAssay
Active and inactive are the calls of the source.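 Rule for the calls, unless noted: active = viability at or below 30% in both replicate assays; inconclusive = viability at or below 30% in just one of the two assays; inactive = the rest.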

Tests used:
[1] = reducers of endogenous Her2 protein level, primary screen, SKBR3 breast tumor cells, AlphaScreen, ATP viability (AID 461;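 active = Her2 level under about 52% in both replicate screens, with viability over 70% of control, limit read from the data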;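 for Her2 level: lower value means less Her2 protein in the cells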;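 for viability: percent of carrier control wells set as 100% viability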); settings: 18-24 h, measured here: SKBR3 viability, ATP luminescence, at 10 µM
[2] = target: Receptor tyrosine-protein kinase erbB-2 (Homo sapiens) (UniProt P04626); assay: as above; settings: 18-24 h, at 10 µM, stronger effect = lower value
[3] = SK-BR-3 cell growth inhibitors, pilot screen, 24 h, human (AID 572;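 active = viability at or below 10% of carrier control in both of two separate runs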;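 note: compound exposure lasted between 18 and 24 h rather than exactly 24 h; 100% = carrier-treated control wells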); settings: SK-BR-3 viability, CellTiter-Glo luminescence, at 10 µM, stronger effect = lower value
[4] = HUVEC growth inhibition – cell-based, human, primary screen (AID 575); settings: HUVEC proliferation, CellTiter-Glo luminescence, 72 h; at 10 µM; stronger effect = lower value;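 note: 100% = median of untreated cell wells with 0.1% DMSO on each plate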
Summary of the method: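 System: primary human umbilical vein endothelial cells; Quantity: 1250 endothelial cells in each well; Buffer or medium: supplemented EBM, 2% fetal bovine serum; Doses: one dose, 10 µM final, 0.1% DMSO; Incubation: 72 h compound incubation; Technique: ATP-based CellTiter-Glo luminescent read; Evaluation: percent of median DMSO-control luminescence; Controls: vehicle and MePR control wells.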

[5] = growth inhibitors of H69AR lung tumor, primary screen, human, duplicate replicates (AID 580;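 active = viability at or under a set limit in both replicates, limit being median viability minus 3 SD, cut at about 48% in these data, passing the limit was not always enough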;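 note: 100% = mean luminescence of untreated wells and 0% = no signal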); settings: H69AR lung tumor cells viability, ATP luminescence, 72 h; at 10 µM; stronger effect = lower value
[6] = reversal of MRP1-mediated doxorubicin resistance, pilot screen, H69AR cells, doxorubicin co-treatment (AID 601;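 active = viability loss from added drug above about 55%, and viability with drug at most 40%, in both replicates, limit read from the data, passing the limit was not always enough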); settings: CellTiter-Glo, 72 h, at 10 µM; for differential viability (reversal): stronger effect = higher value
[7] = 384-well plate pilot, post-Golgi transport modulator project, inhibition of yeast transport mutant growth (AID 636; in the data active = inhibition above about 31%); settings: absorbance 615 nm, about 18 h, stronger effect = higher value
[8] = growth suppression of yeast trafficking mutant, preliminary HTS, modulators of trafficking downstream of Golgi apparatus project, 1536-format plate, OD 615 nm (AID 637; in the data active = inhibition above about 30%); settings: yeast transport mutant growth, absorbance 615 nm, 18 h; stronger effect = higher value
[9] = H69AR cells + 2 uM doxorubicin, measured here: viability with 2 uM doxorubicin, stronger effect = lower value
[10] = H69AR cells, compound alone cytotoxicity

Sequence of Receptor tyrosine-protein kinase erbB-2 (Homo sapiens) (P04626 whole entry, looked up): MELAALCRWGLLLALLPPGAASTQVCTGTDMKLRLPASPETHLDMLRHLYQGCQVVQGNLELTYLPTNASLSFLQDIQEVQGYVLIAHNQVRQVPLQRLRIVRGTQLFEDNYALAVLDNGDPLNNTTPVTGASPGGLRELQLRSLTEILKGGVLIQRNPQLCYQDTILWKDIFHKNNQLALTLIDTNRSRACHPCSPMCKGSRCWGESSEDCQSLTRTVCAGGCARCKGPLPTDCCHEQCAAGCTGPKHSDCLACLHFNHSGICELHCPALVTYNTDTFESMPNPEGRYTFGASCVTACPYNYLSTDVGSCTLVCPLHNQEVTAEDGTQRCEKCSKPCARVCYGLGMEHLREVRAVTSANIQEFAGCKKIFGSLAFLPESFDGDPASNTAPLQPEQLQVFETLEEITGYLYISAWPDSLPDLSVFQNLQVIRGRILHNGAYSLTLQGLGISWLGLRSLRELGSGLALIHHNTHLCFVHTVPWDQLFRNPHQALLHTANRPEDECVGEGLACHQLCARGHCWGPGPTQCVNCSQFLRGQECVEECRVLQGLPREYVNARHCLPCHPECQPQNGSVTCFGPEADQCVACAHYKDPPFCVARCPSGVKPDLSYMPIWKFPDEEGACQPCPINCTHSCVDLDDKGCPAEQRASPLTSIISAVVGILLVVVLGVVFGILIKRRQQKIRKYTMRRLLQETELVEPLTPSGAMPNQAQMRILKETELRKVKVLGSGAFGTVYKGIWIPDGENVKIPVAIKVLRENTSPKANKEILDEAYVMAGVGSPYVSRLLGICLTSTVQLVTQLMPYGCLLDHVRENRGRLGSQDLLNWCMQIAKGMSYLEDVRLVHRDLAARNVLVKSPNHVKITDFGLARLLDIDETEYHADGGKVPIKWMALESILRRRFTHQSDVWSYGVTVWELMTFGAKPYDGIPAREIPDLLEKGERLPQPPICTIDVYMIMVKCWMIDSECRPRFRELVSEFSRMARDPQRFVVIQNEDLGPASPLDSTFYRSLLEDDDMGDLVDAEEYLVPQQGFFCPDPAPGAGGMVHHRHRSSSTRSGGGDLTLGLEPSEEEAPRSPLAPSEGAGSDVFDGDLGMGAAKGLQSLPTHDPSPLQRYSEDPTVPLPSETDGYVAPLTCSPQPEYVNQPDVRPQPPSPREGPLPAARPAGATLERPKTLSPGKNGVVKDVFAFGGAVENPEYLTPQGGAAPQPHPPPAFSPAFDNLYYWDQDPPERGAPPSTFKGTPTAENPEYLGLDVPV

Structure (SMILES): CCOC(=O)CSc1nc2ccccc2n1CC(=O)N1CCN(c2ccccc2)CC1
- viability [1]: 93.5%
- Her2 level [2]: 99.5% (inactive)
- viability [3]: 93.5% (inactive)
- viability [4]: 87.2% (inactive)
- viability [5]: 89.9% (inactive)
- differential viability (reversal) ([6]; H69AR cells + 2 uM doxorubicin): 2.73% (inactive)
- viability [6, 9]: 87.1%
- viability [6, 10]: 89.9%
- inhibition [7]: -1.3% (inactive)
- inhibition [8]: -4.92% (inactive)

Structure (SMILES): COc1ccc(-c2noc(-c3ccccc3C(=O)Nc3cccnc3)n2)cc1
- viability [1]: 109%
- Her2 level [2]: 98.5% (inactive)
- viability [3]: 109% (inactive)
- viability [4]: 106% (inactive)
- viability [5]: 86.5% (inactive)
- differential viability (reversal) ([6]; H69AR cells + 2 uM doxorubicin): 13.2% (inactive)
- viability [6, 9]: 73.3%
- viability [6, 10]: 86.5%
- inhibition [7]: -1.17% (inactive)
- inhibition [8]: 0.79% (inactive)

Structure (SMILES): O=C(CN(Cc1ccco1)C(=O)c1cc(=O)[nH]c2ccccc12)Nc1ccccc1Br
- viability [1]: 97%
- Her2 level [2]: 79.5% (inactive)
- viability [3]: 97% (inactive)
- viability [4]: 98.2% (inactive)
- viability [5]: 83.1% (inactive)
- differential viability (reversal) ([6]; H69AR cells + 2 uM doxorubicin): 9.09% (inactive)
- viability [6, 9]: 74%
- viability [6, 10]: 83.1%
- inhibition [7]: -4.4% (inactive)
- inhibition [8]: -0.33% (inactive)

Structure (SMILES): Fc1ccc(-c2nnc(CN3CCN(c4ncc(C(F)(F)F)cc4Cl)CC3)o2)cc1
- viability [1]: 104%
- Her2 level [2]: 87% (inactive)
- viability [3]: 104% (inactive)
- viability [4]: 63.4% (inactive)
- viability [5]: 90.5% (inactive)
- differential viability (reversal) ([6]; H69AR cells + 2 uM doxorubicin): -0.76% (inactive)
- viability [6, 9]: 91.3%
- viability [6, 10]: 90.5%
- inhibition [7]: -1.43% (inactive)
- inhibition [8]: 3.61% (inactive)

Structure (SMILES): CCCCOC(=O)C1=C(C)Nc2ncnn2C1c1cccc(OC)c1OC (stereo not given)
- viability [1]: 81.5%
- Her2 level [2]: 65.5% (inactive)
- viability [3]: 81.5% (inactive)
- viability [4]: 95% (inactive)
- viability [5]: 88.5% (inactive)
- differential viability (reversal) ([6]; H69AR cells + 2 uM doxorubicin): 7.84% (inactive)
- viability [6, 9]: 80.7%
- viability [6, 10]: 88.5%
- inhibition [7]: -5.13% (inactive)
- inhibition [8]: -3.33% (inactive)

Structure (SMILES): COc1cc(C2c3c(n[nH]c3C)C(=O)N2c2ccc(C)cc2)ccc1O (stereo not given)
- viability [1]: 113%
- Her2 level [2]: 73% (inactive)
- viability [3]: 113% (inactive)
- viability [4]: 88.9% (inactive)
- viability [5]: 101% (inactive)
- differential viability (reversal) ([6]; H69AR cells + 2 uM doxorubicin): 3.7% (inactive)
- viability [6, 9]: 97%
- viability [6, 10]: 101%
- inhibition [7]: -3.87% (inactive)
- inhibition [8]: -2.3% (inactive)

Structure (SMILES): CCC(C(=O)Nc1ncccn1)(C(F)(F)F)C(F)(F)F
- viability [1]: 86.5%
- Her2 level [2]: 99% (inactive)
- viability [3]: 86.5% (inactive)
- viability [4]: 95.7% (inactive)
- viability [5]: 103% (inactive)
- differential viability (reversal) ([6]; H69AR cells + 2 uM doxorubicin): 8.62% (inactive)
- viability [6, 9]: 94.6%
- viability [6, 10]: 103%
- inhibition [7]: 0.27% (inactive)
- inhibition [8]: 0.82% (inactive)

Structure (SMILES): O=C(OCc1cccs1)c1ccccc1NS(=O)(=O)c1ccc2c(c1)OCCO2
- viability [1]: 91.5%
- Her2 level [2]: 94% (inactive)
- viability [3]: 91.5% (inactive)
- viability [4]: 121% (inactive)
- viability [5]: 102% (inactive)
- differential viability (reversal) ([6]; H69AR cells + 2 uM doxorubicin): 15.6% (inactive)
- viability [6, 9]: 86.7%
- viability [6, 10]: 102%
- inhibition [7]: -3.95% (inactive)
- inhibition [8]: 5.74% (inactive)

Structure (SMILES): Nc1nonc1-n1nnc(C(=O)c2ccccc2)c1-c1ccccc1
- viability [1]: 96.5%
- Her2 level [2]: 100% (inactive)
- viability [3]: 96.5% (inactive)
- viability [4]: 63.6% (inactive)
- viability [5]: 99.4% (inactive)
- differential viability (reversal) ([6]; H69AR cells + 2 uM doxorubicin): 7.96% (inactive)
- viability [6, 9]: 91.4%
- viability [6, 10]: 99.4%
- inhibition [7]: -6.58% (inactive)
- inhibition [8]: 6.03% (inactive)

Structure (SMILES): COC(=O)c1[nH]c2ccccc2c1NS(=O)(=O)c1ccc(OC)cc1OC
- viability [1]: 88.5%
- Her2 level [2]: 82% (inactive)
- viability [3]: 88.5% (inactive)
- viability [4]: 96.8% (inactive)
- viability [5]: 84% (inactive)
- differential viability (reversal) ([6]; H69AR cells + 2 uM doxorubicin): -15.4% (inactive)
- viability [6, 9]: 99.4%
- viability [6, 10]: 84%
- inhibition [7]: -5.26% (inactive)
- inhibition [8]: -3.82% (inactive)

Structure (SMILES): Cc1ccc(NC(=O)CSc2nnc(CCCCCNC(=O)OC(C)(C)C)o2)c(C)c1
- viability [1]: 112%
- Her2 level [2]: 87% (inactive)
- viability [3]: 112% (inactive)
- viability [4]: 88.6% (inactive)
- viability [5]: 93.2% (inactive)
- differential viability (reversal) ([6]; H69AR cells + 2 uM doxorubicin): 1.79% (inactive)
- viability [6, 9]: 91.4%
- viability [6, 10]: 93.2%
- inhibition [7]: 1.71% (inactive)
- inhibition [8]: 1.29% (inactive)

Structure (SMILES): CCOc1ccc2c(O)csc2c1
- viability [1]: 90.5%
- Her2 level [2]: 116% (inactive)
- viability [3]: 90.5% (inactive)
- viability [4]: 96.2% (inactive)
- viability [5]: 95.9% (inactive)
- differential viability (reversal) ([6]; H69AR cells + 2 uM doxorubicin): 2.28% (inactive)
- viability [6, 9]: 93.7%
- viability [6, 10]: 95.9%
- inhibition [7]: 0.13% (inactive)
- inhibition [8]: 2.17% (inactive)

Structure (SMILES): COCCn1c(CN(Cc2ccccc2)Cc2ccccc2)nc2c1c(=O)n(C)c(=O)n2C
- viability [1]: 81%
- Her2 level [2]: 96% (inactive)
- viability [3]: 81% (inactive)
- viability [4]: 81.2% (inactive)
- viability [5]: 81.2% (inactive)
- differential viability (reversal) ([6]; H69AR cells + 2 uM doxorubicin): -11.8% (inactive)
- viability [6, 9]: 93%
- viability [6, 10]: 81.2%
- inhibition [7]: -1.87% (inactive)
- inhibition [8]: 1.5% (inactive)

Structure (SMILES): CN(C)c1ccc(C=Nc2ccc(N(C)C)cc2)cc1
- viability [1]: 104%
- Her2 level [2]: 94% (inactive)
- viability [3]: 104% (inactive)
- viability [4]: 74.2% (inactive)
- viability [5]: 70.4% (inactive)
- differential viability (reversal) ([6]; H69AR cells + 2 uM doxorubicin): -7.71% (inactive)
- viability [6, 9]: 78.1%
- viability [6, 10]: 70.4%
- inhibition [7]: -6.22% (inactive)
- inhibition [8]: -6.23% (inactive)

Structure (SMILES): CCNCc1cc2cc(C)ccc2[nH]c1=O
- viability [1]: 106%
- Her2 level [2]: 99% (inactive)
- viability [3]: 106% (inactive)
- viability [4]: 80.6% (inactive)
- viability [5]: 82.7% (inactive)
- differential viability (reversal) ([6]; H69AR cells + 2 uM doxorubicin): -7.93% (inactive)
- viability [6, 9]: 90.6%
- viability [6, 10]: 82.7%
- inhibition [7]: -8.78% (inactive)
- inhibition [8]: -7% (inactive)

Structure (SMILES): Cc1nc(C)c(C(=O)Nc2ccc(Oc3ccccc3)cc2)o1
- viability [1]: 94.5%
- Her2 level [2]: 82% (inactive)
- viability [3]: 94.5% (inactive)
- viability [4]: 66.4% (inactive)
- viability [5]: 103% (inactive)
- differential viability (reversal) ([6]; H69AR cells + 2 uM doxorubicin): 23.8% (inactive)
- viability [6, 9]: 79.4%
- viability [6, 10]: 103%
- inhibition [7]: -6.35% (inactive)
- inhibition [8]: -6.5% (inactive)
